# Rows were chosen to be rich in hits. Some 3.4% of all compounds tested hit in one or more screens of this group.
# LANA-H2B inh: blocks KSHV LANA binding to histone H2A/H2B; Q9QR71; cell-free LANA-H2A/H2B peptide, fluorescence polarization; inhibition, % (test concentration not listed); actives 0.6% (n = 320,000); AID 2629; in the data active = inhibition mostly above about 10%, no sharp cut-off; inactive = mostly below about 6.7%
# TRPML3 agonist: activates the human TRPML3 channel; activation, % at 3 µM; HEK293 TRPML3-YFP, Fluo-8 calcium fluorescence; 100% = the carbachol control signal; actives 0.29% (n = 220,000); Q8TDD5;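 active = activation above its plate's cutoff, the mean activation of the plate's test wells plus 3 SD, cut at about 12% in these data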;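 note: 0% = DMSO only wells and 100% = carbachol wells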
# Target sequence (Q8TDD5 whole entry, looked up): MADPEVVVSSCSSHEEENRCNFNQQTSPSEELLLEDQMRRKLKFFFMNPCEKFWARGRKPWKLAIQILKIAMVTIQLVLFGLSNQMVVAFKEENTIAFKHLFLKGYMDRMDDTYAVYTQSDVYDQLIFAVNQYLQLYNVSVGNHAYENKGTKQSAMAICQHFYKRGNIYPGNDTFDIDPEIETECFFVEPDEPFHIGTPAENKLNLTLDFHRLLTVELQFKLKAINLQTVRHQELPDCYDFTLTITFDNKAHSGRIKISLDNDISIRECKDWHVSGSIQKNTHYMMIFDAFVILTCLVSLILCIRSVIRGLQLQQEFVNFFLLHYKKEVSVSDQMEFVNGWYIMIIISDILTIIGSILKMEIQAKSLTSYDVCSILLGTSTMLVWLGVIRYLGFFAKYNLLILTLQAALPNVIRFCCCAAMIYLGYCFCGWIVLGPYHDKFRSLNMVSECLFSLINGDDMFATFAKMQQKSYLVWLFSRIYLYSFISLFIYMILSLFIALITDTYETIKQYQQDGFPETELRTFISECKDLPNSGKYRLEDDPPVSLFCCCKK
#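 Test system: TRPML3-YFP stable HEK293 cells. Doses: single point at 3 µM. Incubation: dye loading 1 h 37 °C then 30 min ambient, 125 s read. Signal: Fluo-8 calcium dye fluorescence, ex 470-495, em 515-575 nm. Measure: percent activation from peak-to-basal fluorescence ratio, scaled between DMSO and carbachol.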
# TAAR1 antagonist: antagonists of human TAAR1 | actives 1.5% (n = 360,000) | Q96RJ0 | inhibition, % at 3 µM | AID 624466 | CHO RD-HGA16 TAAR1, Fluo-8 calcium fluorescence, antagonist;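 active = inhibition above a per-plate cutoff, the mean inhibition of test compounds on that plate plus 3 SD, cut at about 49% in these data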;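 note: 0% = DMSO plus EC80 beta-PEA response and 100% = DMSO alone without agonist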
#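 Assay system: RD-HGA16 CHO cells with stable hTAAR1 and Gα16 / Reagent: EC80 β-phenethylamine stimulus / Doses: 3 µM, single point / Timing: dye loading 75 min at 37 °C, then 30 min room temperature / Measured by: Fluo-8 intracellular calcium dye fluorescence, real-time kinetic reads / Controls: vehicle wells and EC80 agonist wells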
# GPR7 antagonist: antagonists of human GPR7 (neuropeptides B/W receptor 1); inhibition, % at 4.4 µM; P48145; GPR7-expressing cells, fluorescence antagonist assay; AID 1861; actives 1.1% (n = 290,000); in the data active = inhibition above about 16%, passing the limit was not always enough;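 note: cells stimulated with the agonist NPW; 0% = agonist with vehicle and 100% = vehicle without agonist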
# TAAR1 agonist: human TAAR1 agonism. Q96RJ0. CHO RD-HGA16 TAAR1, Fluo-8 calcium fluorescence; vehicle wells 0%, saturating PEA agonist 100%. activation, % at 3 µM. actives 0.99% (n = 360,000). AID 624467;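 active = activation above the mean activation of all test compounds in the run plus 3 SD, cut at about 38% in these data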
#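 System: CHO-derived RD-HGA16 cells with stable Gα16 and human TAAR1 / Times: 17-24 h plating, Fluo-8 75 min 37 °C, 30 min RT / Technique: calcium-sensitive Fluo-8 signal, excitation 470-495, emission 515-575 nm / Measure: % activation relative to PEA EC100 response / Benchmarks: DMSO and PEA EC100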
# zfTRPN1 agonist: zebrafish TRPN1 (NompC) channel agonism; HEK293 zebrafish TRPN1-YFP, Fluo-8 calcium fluorescence; 100% = response to 87 µM carbachol; activation, % at 3 µM; actives 0.18% (n = 220,000); AID 1424;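 active = activation above its plate's cutoff, the mean activation of test wells on that plate plus 3 SD, cut at about 19% in these data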;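 note: 0% = DMSO alone and 100% = 87 µM carbachol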
#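 Material: zebrafish TRPN1-YFP in HEK293 cells. Doses: one dose of 3 µM, 0.3% DMSO. Incubation: dye 1 h 37 °C plus 30 min RT. Measured by: intracellular calcium fluorescence with Fluo-8.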
# TAAR1 nonsel count: counter-screen for TAAR1 antagonists: nonselective antagonists; shares compounds with TAAR1 antagonist; counterscreen cell line, calcium fluorescence, antagonist mode; inhibition, % at 3 µM; actives 77% (n = 2,400); in the data active = inhibition above about 22%;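 note: CHO-Ga16 host cells stimulated with ATP at an EC80 level; 0% = agonist EC80 plus vehicle and 100% = vehicle without agonist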
# TAAR1 ant conf: confirmation of human TAAR1 antagonists | actives 40% (n = 2,400) | inhibition, % at 3 µM | shares compounds with TAAR1 antagonist | TAAR1-expressing cells, fluorescence antagonist read-out; in the data active = inhibition above about 49%;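 note: CHO-Ga16 host cells challenged with agonist PEA near its EC80; 0% = agonist at EC80 plus vehicle and 100% = vehicle with no agonist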
# Ga16 nonsel ag: nonselective Ga16 agonist in TAAR1 antagonist counter-screen | shares compounds with TAAR1 antagonist | Ga16-expressing cells, calcium fluorescence, agonist counterscreen | activation, % at 3 µM | actives 18% (n = 2,400); in the data active = activation above about 12%;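 note: 0% = vehicle wells and 100% = saturating stimulus response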
# TAAR1 ag count: activates human TAAR1 in antagonist counter-screen | shares compounds with TAAR1 antagonist | hTAAR1 cell line, fluorescence activation, agonist mode | activation, % at 3 µM | actives 2% (n = 2,400); in the data active = activation above about 37%;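 note: CHO cells stably expressing TAAR1 with calcium dye readout; 0% = DMSO vehicle and 100% = full agonist response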
# * = called active by the depositor; · = not tested or not shown.
SMILES,LANA-H2B inh,TRPML3 agonist,TAAR1 antagonist,GPR7 antagonist,TAAR1 agonist,zfTRPN1 agonist,TAAR1 nonsel count,TAAR1 ant conf,Ga16 nonsel ag,TAAR1 ag count
O=C(c1ccc(S(=O)(=O)Cc2ccccc2Cl)c([N+](=O)[O-])c1)N1CCN(c2ccccn2)CC1,-2,2,69*,8,17,2,38*,53*,15*,14
O=C(NCCn1cc(SCc2ccccc2)c2ccccc21)c1c(F)cccc1F,-2,1,85*,-4,2,-1,32*,47,4,-1
C[C@H](CO)N1C[C@H](C)[C@@H](CN(C)S(=O)(=O)c2ccc(F)cc2)Oc2cc(Br)ccc2S1(=O)=O,·,·,40,·,8,·,·,·,·,·
CCN(CC)S(=O)(=O)c1ccc2[nH]cc(C(=O)NCCC3=CCCCC3)c(=O)c2c1,4,1,67*,-2,11,1,32*,33,6,5
COc1ccc(CCNC(=O)CN(c2cc(OC)ccc2OC)S(=O)(=O)c2ccccc2)cc1,-7,·,50*,-12,9,·,30*,35,5,4
O=C1C(Oc2ccccc2)C(c2ccc3c(c2)OCO3)N1CCc1ccc(F)cc1 (centres undefined),5,-1,10,-5,1,0,·,·,·,·
Cc1ccc(-c2csc(N/N=C/c3ccco3)n2)cc1,1,0,1,4,-2,-1,·,·,·,·
Cc1cc(C(=O)COC(=O)c2ccc[nH]c2=O)c(C)n1CCc1ccc(F)cc1,4,-1,0,-5,14,0,·,·,·,·
NC1=NC(=O)C(c2ccccc2)(c2ccccc2)S1,·,·,-16,·,0,·,·,·,·,·
Cc1ccccc1C(=O)N[C@@H](CC(C)C)C(=O)N1CCC[C@H]1C(=O)NCc1ccccc1,·,·,-12,·,0,·,·,·,·,·
CC(O)C(NS(=O)(=O)c1ccc2ccccc2c1)C(=O)OCC(=O)Nc1ccccc1OC(F)F (centres undefined),·,·,-4,·,3,·,·,·,·,·
CN(C(=O)c1cccc(Br)c1)C1CCS(=O)(=O)C1 (centres undefined),-4,·,-7,·,0,·,·,·,·,·
COc1ccc(CN(C)CC(=O)Nc2cccc(S(=O)(=O)N3CCCC3)c2)cc1F,-1,·,64*,·,16,·,8,6,0,-2
O=C(Cc1c(F)cccc1Cl)NCCc1c[nH]c2ccccc12,-2,·,17,13,3,·,·,·,·,·
CC(C)N=C1SC(CC(=O)Nc2ccccc2)C(=O)N1C(C)C (centres undefined),4,0,57*,-13,16,0,35*,47,7,9
O=C(CNC(=O)c1nc[nH]c1C(=O)N1CCNCC1)OCc1ccccc1,-6,·,14,·,0,·,·,·,·,·
CCN(Cc1ccccc1)S(=O)(=O)c1ccc(C(=O)N(CCCN(C)C)c2nc3c(C)c(C)ccc3s2)cc1,1,·,26,·,14,·,·,·,·,·
C=C(C)COc1ccc(-c2n[nH]c(C)c2Oc2ccccc2OC)c(O)c1,1,-1,52*,6,-2,-1,8,10,1,2
Cc1nc2ccccc2c(=O)n1/N=C/c1ccc(C(C)C)cc1,0,·,61*,-7,4,·,31*,43,2,-3
COC(=O)c1cccc(S(=O)(=O)N(Cc2ccco2)Cc2cc3ccc(OC)cc3[nH]c2=O)c1,0,0,57*,-1,21,2,33*,57*,10,7
O=C1OC[C@H]2CCCN2C(=O)[C@@H](CC(=O)N(CCO)Cc2ccccc2)C/C=C\C[C@@H]1Cc1ccc(F)cc1,-5,·,57*,·,21,·,25*,34,8,6
CCOc1ccccc1N(C)S(=O)(=O)c1ccc2[nH]cc(C(=O)N(CCOC)CCOC)c(=O)c2c1,3,·,-2,-5,7,·,·,·,·,·
COc1cc(-c2cc(C(=O)Nc3cccc(S(=O)(=O)N(C)C)c3)c3ccccc3n2)cc(OC)c1OC,2,·,54*,1,16,·,34*,49*,9,10
Cc1cc(C)nc(NC(=NCCc2c[nH]c3ccccc23)NC(=O)c2ccco2)n1,3,0,68*,-7,13,0,28*,53*,7,6
O=C(NCc1ccccc1Cl)c1ccc(Br)o1,3,0,104*,3,-3,0,1,-7,-1,1
SMILES,LANA-H2B inh,TRPML3 agonist,TAAR1 antagonist,GPR7 antagonist,TAAR1 agonist,zfTRPN1 agonist,TAAR1 nonsel count,TAAR1 ant conf,Ga16 nonsel ag,TAAR1 ag count
O=C(Nc1cccnc1)c1cc(-c2ccc(Cl)c(Cl)c2)on1,0,·,-6,5,1,·,·,·,·,·
COc1ccccc1CN(C)C(=O)c1ccc(S(=O)(=O)Nc2c(C)n(C)n(-c3ccccc3)c2=O)cc1,3,·,50*,·,8,·,20,36,5,4
O=S(=O)(c1ccc(NC(=S)NN=Cc2ccccc2O)cc1)N1CCCCC1,·,·,90*,·,13,·,40*,89*,11,34
O=C(NCC1COc2ccccc2O1)C1CCN(S(=O)(=O)c2ccc(Cl)cc2)CC1 (centres undefined),-3,·,51*,·,14,·,24*,42,12*,12
COc1ccc(C2=NS(=O)(=O)N(C)C(C(=O)Nc3cc(C)ccc3O)=C2)cc1OC,1,·,70*,6,13,·,40*,51*,9,6
Cc1ccc(N(Cc2cc3ccc(C)cc3[nH]c2=O)C(=O)c2ccco2)c(C)c1,5,-1,104*,-7,0,0,12,-1,3,5
O=C(Nc1cccc(-c2nc3ccccc3[nH]2)c1)c1ccccn1,2,·,51*,-12,9,·,19,27,5,4
CC(C)(C)S(=O)N1C[C@@H]2CC(=O)C=C2[C@H]1CCO (some centres undefined),·,·,0,·,2,·,·,·,·,·
COc1ccccc1OCC(=O)Nc1cccc(-c2nc3ccccc3o2)c1,4,-1,66*,-16,8,-1,33*,46,4,6
Cc1ccc(NC(=O)CC2S/C(=N/c3nccs3)N(C)C2=O)cc1C (centres undefined),6,0,55*,-3,26,1,31*,50*,11,13

# Bioassay records deposited in PubChem by several laboratories.
